{"source": "ChEMBL document CHEMBL4400511", "about": "“Benzothiopyranoindole- and pyridothiopyranoindole-based antiproliferative agents targeting topoisomerases” (2019)", "key": {"[1]": {"system": "HeLa", "experiment": "Induction of apoptosis in human HeLa cells assessed as necrotic cells at 80 uM after 18 hrs by Annexin-V-FITC/propidium iodide staining based flow cytometric analysis (reference value: 0.7%)", "assay_type": "functional", "summary_of_the_method": "(§1)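 HeLa cells were incubated 18 h without compound (control) or at 20 and 80 µM. They were stained with FITC-annexin V and propidium iodide and analysed by dual-parameter flow cytometry. Cells were scored as viable, early apoptotic, late apoptotic or necrotic.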"}, "[2]": {"molecular_target": "DNA topoisomerase 2-alpha (Homo sapiens) (UniProt P11388)", "sequence (P11388 whole entry)": "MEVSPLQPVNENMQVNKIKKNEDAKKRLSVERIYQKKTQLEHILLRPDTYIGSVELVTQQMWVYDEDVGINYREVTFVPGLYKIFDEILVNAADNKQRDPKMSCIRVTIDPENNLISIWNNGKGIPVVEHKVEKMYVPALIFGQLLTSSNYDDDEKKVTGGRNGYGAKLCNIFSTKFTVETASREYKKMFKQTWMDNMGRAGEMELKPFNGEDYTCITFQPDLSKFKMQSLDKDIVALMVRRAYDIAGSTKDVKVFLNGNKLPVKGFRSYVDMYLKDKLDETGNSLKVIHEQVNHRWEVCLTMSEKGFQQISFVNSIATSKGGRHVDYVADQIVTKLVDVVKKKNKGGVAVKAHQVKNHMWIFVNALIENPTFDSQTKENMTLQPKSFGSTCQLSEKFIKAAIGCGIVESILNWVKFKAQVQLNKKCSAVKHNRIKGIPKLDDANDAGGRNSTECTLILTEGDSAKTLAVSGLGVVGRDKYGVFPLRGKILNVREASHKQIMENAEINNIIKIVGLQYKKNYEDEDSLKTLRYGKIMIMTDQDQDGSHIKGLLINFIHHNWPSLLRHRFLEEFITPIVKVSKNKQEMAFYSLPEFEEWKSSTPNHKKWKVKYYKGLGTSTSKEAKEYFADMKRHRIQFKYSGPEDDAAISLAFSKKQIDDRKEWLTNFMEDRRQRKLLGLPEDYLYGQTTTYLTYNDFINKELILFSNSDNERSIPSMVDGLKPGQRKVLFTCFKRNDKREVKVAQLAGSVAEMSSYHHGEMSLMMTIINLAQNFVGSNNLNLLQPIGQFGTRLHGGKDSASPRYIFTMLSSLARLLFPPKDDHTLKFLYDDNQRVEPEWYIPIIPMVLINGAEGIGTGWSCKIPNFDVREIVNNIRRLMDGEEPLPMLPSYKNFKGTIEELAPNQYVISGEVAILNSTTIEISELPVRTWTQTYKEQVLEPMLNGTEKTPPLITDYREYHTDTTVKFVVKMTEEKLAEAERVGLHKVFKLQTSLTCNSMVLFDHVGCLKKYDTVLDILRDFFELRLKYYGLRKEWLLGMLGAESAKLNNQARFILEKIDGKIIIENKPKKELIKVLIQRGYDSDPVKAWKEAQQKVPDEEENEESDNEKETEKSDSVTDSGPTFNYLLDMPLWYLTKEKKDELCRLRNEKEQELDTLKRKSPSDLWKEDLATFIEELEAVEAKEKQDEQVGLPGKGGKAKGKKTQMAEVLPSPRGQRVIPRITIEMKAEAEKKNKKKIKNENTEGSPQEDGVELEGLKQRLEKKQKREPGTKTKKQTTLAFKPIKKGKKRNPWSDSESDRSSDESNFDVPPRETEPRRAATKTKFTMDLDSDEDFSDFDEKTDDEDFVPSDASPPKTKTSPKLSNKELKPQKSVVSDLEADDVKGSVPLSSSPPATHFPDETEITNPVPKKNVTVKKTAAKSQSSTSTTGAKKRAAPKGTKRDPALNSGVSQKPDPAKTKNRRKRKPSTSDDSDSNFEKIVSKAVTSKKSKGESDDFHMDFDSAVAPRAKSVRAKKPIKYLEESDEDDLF", "experiment": "Inhibition of recombinant human topoisomerase 2alpha assessed as decrease in relaxation of supercoiled pBR322 DNA after 60 mins by ethidium bromide staining based agarose gel electrophoresis method", "summary_of_the_method": "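Topo II was incubated with supercoiled pBR322 DNA, with or without compound at a series of µM concentrations. Read-out is topoisomer formation from supercoiled DNA on a gel. Reference is 10 µM m-AMSA.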"}, "[3]": {"system": "A-431", "experiment": "Growth inhibition in human A431 cells after 72 hrs by trypan blue dye-based assay", "assay_type": "functional", "details": "A-431, 72 h", "summary_of_the_method": "(§2)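 Three human tumour lines were used: HeLa (cervix adenocarcinoma), A-431 (epidermoid/squamous carcinoma) and MSTO-211H (biphasic mesothelioma). GI50 is the µM concentration giving 50% cell death relative to the untreated control culture. Ellipticine was run as reference.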"}, "[4]": {"system": "HeLa", "experiment": "Induction of apoptosis in human HeLa cells assessed as necrotic cells at 20 uM after 18 hrs by Annexin-V-FITC/propidium iodide staining based flow cytometric analysis (reference value: 0.7%)", "assay_type": "functional", "summary_of_the_method": "as §1"}, "[5]": {"molecular_target": "DNA topoisomerase 2-alpha (Homo sapiens) (UniProt P11388)", "experiment": "Poison activity at recombinant human topoisomerase-2 assessed as stabilization of covalent topo-2-DNA cleavage complex by measuring linear DNA formation up to 50 uM using supercoiled pBR322 DNA as substrate after 60 mins by agarose gel electrophoresis method", "summary_of_the_method": "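Cleavable-complex assay: supercoiled pBR322 DNA was incubated with Topo II, with or without compound at a series of µM concentrations. Enzyme-mediated linear DNA marks cleavage-complex stabilisation. Reference poison is 10 µM m-AMSA.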"}, "[6]": {"system": "HeLa", "experiment": "Induction of apoptosis in human HeLa cells assessed as viable cells at 20 uM after 18 hrs by Annexin-V-FITC/propidium iodide staining based flow cytometric analysis (reference value: 91.6%)", "assay_type": "functional", "details": "read-out: Activity", "summary_of_the_method": "as §1"}, "[7]": {"system": "HeLa", "experiment": "Induction of apoptosis in human HeLa cells assessed as late apoptotic cells at 20 uM after 18 hrs by Annexin-V-FITC/propidium iodide staining based flow cytometric analysis (reference value: 2.2%)", "assay_type": "functional", "summary_of_the_method": "as §1"}, "[8]": {"molecular_target": "T1, DNA topoisomerase 1 (Homo sapiens) (UniProt P11387)", "T1 sequence (whole entry)": "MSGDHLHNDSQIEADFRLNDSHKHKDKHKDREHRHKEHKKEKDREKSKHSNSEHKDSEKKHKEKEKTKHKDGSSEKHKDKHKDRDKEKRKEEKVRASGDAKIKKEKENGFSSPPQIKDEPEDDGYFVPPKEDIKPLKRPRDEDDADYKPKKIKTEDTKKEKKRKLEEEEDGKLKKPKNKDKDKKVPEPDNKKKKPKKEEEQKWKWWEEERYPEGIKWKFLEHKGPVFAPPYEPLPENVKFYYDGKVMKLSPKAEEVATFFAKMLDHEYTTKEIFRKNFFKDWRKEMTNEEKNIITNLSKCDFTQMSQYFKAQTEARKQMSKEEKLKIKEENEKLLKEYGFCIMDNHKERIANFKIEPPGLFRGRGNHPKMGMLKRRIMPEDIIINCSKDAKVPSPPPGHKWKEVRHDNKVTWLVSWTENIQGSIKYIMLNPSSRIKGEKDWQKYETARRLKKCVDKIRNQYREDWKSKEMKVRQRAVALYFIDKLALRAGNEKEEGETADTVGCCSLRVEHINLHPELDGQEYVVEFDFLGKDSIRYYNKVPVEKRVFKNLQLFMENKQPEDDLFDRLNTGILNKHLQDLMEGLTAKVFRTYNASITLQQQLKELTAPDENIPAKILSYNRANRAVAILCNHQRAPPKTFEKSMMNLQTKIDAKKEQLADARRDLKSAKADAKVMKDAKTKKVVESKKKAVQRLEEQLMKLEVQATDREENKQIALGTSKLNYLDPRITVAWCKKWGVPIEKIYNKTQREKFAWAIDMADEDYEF", "experiment": "Poison activity at recombinant human topoisomerase-1 assessed as stabilization of covalent topo-1-DNA cleavage complex by measuring nicked DNA formation using supercoiled pBR322 DNA as substrate after 60 mins by agarose gel electrophoresis method", "summary_of_the_method": "(§3)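 Cleavable-complex assay: supercoiled pBR322 DNA was incubated with Topo I, with or without compound at a series of µM concentrations. Nicked DNA formation marks covalent complex stabilisation. Reference is 0.5 µM camptothecin.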"}, "[9]": {"molecular_target": "T1, DNA topoisomerase 1 (Homo sapiens)", "experiment": "Poison activity at recombinant human topoisomerase-1 assessed as stabilization of covalent topo-1-DNA cleavage complex by measuring nicked DNA formation at 0.5 to 50 uM using supercoiled pBR322 DNA as substrate after 60 mins by agarose gel electrophoresis method", "summary_of_the_method": "as §3"}, "[10]": {"molecular_target": "T1, DNA topoisomerase 1 (Homo sapiens)", "experiment": "Inhibition of recombinant human topoisomerase 1 assessed as decrease in relaxation of supercoiled pBR322 DNA after 60 mins by ethidium bromide staining based agarose gel electrophoresis method", "summary_of_the_method": "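Human recombinant Topo I was incubated with supercoiled pBR322 DNA, with or without compound at a series of µM concentrations. Read-out is the number of relaxed topoisomers formed.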"}, "[11]": {"system": "MSTO-211H", "experiment": "Growth inhibition in human MSTO-211H cells after 72 hrs by trypan blue dye-based assay", "assay_type": "functional", "summary_of_the_method": "as §2"}, "[12]": {"system": "HeLa", "experiment": "Induction of apoptosis in human HeLa cells assessed as early apoptotic cells at 80 uM after 18 hrs by Annexin-V-FITC/propidium iodide staining based flow cytometric analysis (reference value: 5.6%)", "assay_type": "functional", "summary_of_the_method": "as §1"}, "[13]": {"system": "Salmon testes DNA", "experiment": "Binding affinity to salmon DNA at compound to DNA ratio of 0.02 to 0.04 by linear flow dichroism analysis", "assay_type": "nucleic-acid assay", "details": "Salmonidae"}, "[14]": {"system": "HeLa", "experiment": "Growth inhibition in human HeLa cells after 72 hrs by trypan blue dye-based assay", "assay_type": "functional", "summary_of_the_method": "as §2"}, "[15]": {"system": "HeLa", "experiment": "Induction of apoptosis in human HeLa cells assessed as late apoptotic cells at 80 uM after 18 hrs by Annexin-V-FITC/propidium iodide staining based flow cytometric analysis (reference value: 2.2%)", "assay_type": "functional", "summary_of_the_method": "as §1"}, "[16]": {"system": "HeLa", "experiment": "Induction of apoptosis in human HeLa cells assessed as viable cells at 80 uM after 18 hrs by Annexin-V-FITC/propidium iodide staining based flow cytometric analysis (reference value: 91.6%)", "assay_type": "functional", "details": "read-out: Activity", "summary_of_the_method": "as §1"}, "[17]": {"system": "HeLa", "experiment": "Induction of apoptosis in human HeLa cells assessed as early apoptotic cells at 20 uM after 18 hrs by Annexin-V-FITC/propidium iodide staining based flow cytometric analysis (reference value: 5.6%)", "assay_type": "functional", "summary_of_the_method": "as §1"}}, "note": "Activity calls are given as the source filed them. The rule behind the calls is not given here."}
{"smiles": "COc1cc2c3sc4ccccc4c(=O)c3n(CCN(C)C)c2cc1OC", "values": [{"measurement": "Activity", "setting": "[1]", "result": 7.7, "unit": "%"}, {"measurement": "inhibition", "setting": "[2]", "result": "Dose-dependent effect"}, {"measurement": "GI50", "setting": "[3]", "result": 330, "unit": "nM"}, {"measurement": "Activity", "setting": "[4]", "result": 2, "unit": "%"}, {"measurement": "Activity", "setting": "[5]", "result": "inactive"}, {"measurement": "viability at 20 µM", "setting": "[6]", "result": 86.7, "unit": "%"}, {"measurement": "Activity", "setting": "[7]", "result": 2.7, "unit": "%"}, {"measurement": "Activity", "setting": "[8]", "result": "Dose-dependent effect"}, {"measurement": "Activity", "setting": "[9]", "result": "Active"}, {"measurement": "inhibition", "setting": "[10]", "result": "Dose-dependent effect"}, {"measurement": "GI50", "setting": "[11]", "result": 310, "unit": "nM"}, {"measurement": "Activity", "setting": "[12]", "result": 31.5, "unit": "%"}, {"measurement": "Activity", "setting": "[13]", "result": "Active"}, {"measurement": "GI50", "setting": "[14]", "result": 820, "unit": "nM"}, {"measurement": "Activity", "setting": "[15]", "result": 17, "unit": "%"}, {"measurement": "viability at 80 µM", "setting": "[16]", "result": 43.8, "unit": "%"}, {"measurement": "Activity", "setting": "[17]", "result": 8.6, "unit": "%"}]}
